Test results published in paper PMC7210785 (Cancer cell, 2019).

Target: T1, RNF2 (Homo sapiens, UniProt Q99496)
T1 sequence (Q99496 2-336): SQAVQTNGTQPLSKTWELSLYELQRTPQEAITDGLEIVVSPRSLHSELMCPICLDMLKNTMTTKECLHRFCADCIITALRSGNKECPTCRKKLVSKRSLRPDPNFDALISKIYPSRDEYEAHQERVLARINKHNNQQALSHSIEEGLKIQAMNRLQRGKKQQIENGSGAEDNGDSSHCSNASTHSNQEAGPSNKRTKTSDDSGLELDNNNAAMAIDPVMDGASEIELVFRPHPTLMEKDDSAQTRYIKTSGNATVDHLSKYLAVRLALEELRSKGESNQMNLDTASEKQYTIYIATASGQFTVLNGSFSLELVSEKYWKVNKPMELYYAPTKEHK
Assay type: cell-based
Summary of the method: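 RNF2-PRC1 complex immunoprecipitated from PC3 cells, washed, then preincubated with test compound for 30 min at 4 °C. Products run on SDS-PAGE and immunoblotted with anti-H2A. In cells, histones acid-extracted (0.4N H2SO4) from nuclear extracts and probed for H2A/H2AUb.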

IC50: ~0.47 µM
Substance: GW-516 [compound 4]
